Values after ≈ are worked out from the molar mass of the structure shown.
Columns and labels:
Format in all cases: functional
Penicillium [1] = assay: The compound was evaluated for zone inhibition against Penicillium sp (MF5014) using disk diffusion assay; 17 slightly hazy
Method in brief: (§1)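 Filter-paper disks (6.2 mm) loaded with 25 μL of a 250 μg/mL methanol solution, dried at room temperature, laid on seeded agar and rewet with 25 μL 10% aqueous Me₂SO. Media were unbuffered, pH ca. 4.5–5.6: potato dextrose agar for filamentous fungi, sabouraud dextrose agar for yeasts, unless noted. Inhibition zone diameter read after overnight incubation, ±1 mm. Zone edges scored fuzzy, slightly hazy, hazy or very hazy.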

Papiliotrema laurentii [2] = assay: The compound was evaluated for zone inhibition against Cryptococcus laurentii MY1077 using disk diffusion assay; 9 hazy; method in brief: as §1
Aspergillus fumigatus = assay: The compound was tested for antifungal activity against Aspergillus fumigatus MF4839 using agar dilution assay
Method in brief: (§2)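 Standardized agar dilution in Kimmig agar with 5% glycerol. Lysosomotropic detergents solubilized in 10% Me₂SO. Twofold serial dilutions in sterile distilled water gave final agar concentrations of 128 to 0.06 μg/mL. Stated error ±1 dilution stage.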

Saccharomyces cerevisiae [3] = assay: The compound was evaluated for zone inhibition against Saccharomyces cerevisiae YED MY34 using disk diffusion assay; 8 slightly hazy; method in brief: as §1
Saccharomyces cerevisiae [4] = assay: The compound was tested for antifungal activity against Saccharomyces cerevisiae MY1027 using agar dilution assay
Method in brief: (§3)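 Standardized agar dilution on Kimmig agar with 5% glycerol. Detergents solubilized in 10% Me2SO; desoxycholate-stabilized amphotericin B diluted and titrated in sterile distilled water. Twofold dilutions in sterile distilled water gave final agar concentrations of 128 to 0.06 μg/mL. Error limit ±1 dilution stage.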

Fusarium oxysporum = assay: The compound was evaluated for zone inhibition against Fusarium oxysporum (MF4014) using disk diffusion assay; 15 Fuzzy edges; method in brief: as §1
Papiliotrema laurentii [5] = assay: The compound was evaluated for zone inhibition against Cryptococcus laurentii MY1074 using disk diffusion assay; 7 very hazy; method in brief: as §1
Saccharomyces cerevisiae [6] = assay: The compound was evaluated for mean zone diameter (inhibition) against yeast at the concentration of 62.5 ug/mL
Method in brief: (§4)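 Filter-paper disk diffusion (6.2 mm disks) with drug in methanol at the stated level, 25 μL per disk. Disks were air-dried at room temperature, laid on seeded agar, rewet with 25 μL 10% aqueous Me₂SO and incubated overnight. Media were unbuffered, pH ca. 4.5–5.6. The panel was 21 yeasts and 21 filamentous fungi. Zones of 0 mm were excluded from means.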

Kluyveromyces marxianus [7] = assay: The compound was tested for antifungal activity against Candida pseudotropicalis MY1040 using agar dilution assay; method in brief: as §2
Candida tropicalis [8] = assay: The compound was tested for antifungal activity against Candida tropicalis MY1012 using agar dilution assay; method in brief: as §3
Nakaseomyces glabratus [9] = assay: The compound was tested for antifungal activity against Torulopsis glabrata MY1059 using agar dilution assay; method in brief: as §3
Candida albicans [10] = assay: The compound was tested for antifungal activity against Candida stellatoidea MY1017 using agar dilution assay; method in brief: as §3
Trichoderma viride = assay: The compound was evaluated for zone inhibition against Trichoderma lignorum (MF3560) using disk diffusion assay; 13 Fuzzy edges; method in brief: as §1
Rhizomucor miehei = assay: The compound was evaluated for zone inhibition against Rhizomucor miehei (MF4784) using disk diffusion assay; 9 hazy; method in brief: as §1
Aspergillus flavus = assay: The compound was tested for antifungal activity against Aspergillus flavus MF0383 using agar dilution assay; method in brief: as §2
Kluyveromyces marxianus [11] = assay: The compound was evaluated for zone inhibition against Candida pseudotropicalis MY1100 using disk diffusion assay; 19 slightly hazy
Method in brief: (§5)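 Disk diffusion: 25 μL of 250 μg/mL drug in methanol on 6.2 mm paper disks, dried at room temperature, placed on seeded agar and rewet with 25 μL 10% aqueous Me₂SO. Zones were read after overnight incubation, ±1 mm. Media were unbuffered, pH ca. 4.5–5.6: potato dextrose agar for filamentous fungi, Sabouraud dextrose for yeasts, unless YNB (76 mM ammonium sulfate, sole nitrogen source) or YED is named. Zone edges were scored fuzzy, slightly hazy, hazy or very hazy.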

Candida tropicalis [12] = assay: The compound was tested for antifungal activity against Candida tropicalis MY1011 using agar dilution assay; method in brief: as §3
Naganishia albida = assay: The compound was evaluated for zone inhibition against Cryptococcus albidus MY1070 using disk diffusion assay; 9 very hazy; method in brief: as §5
Candida albicans [13] = assay: The compound was tested for antifungal activity against Candida albicans MY1058 using agar dilution assay; method in brief: as §2
[14] = system: Meyerozyma guilliermondii; assay: The compound was tested for antifungal activity against Candida guilliermondii MY1019 using agar dilution assay; method in brief: as §2
Ustilago maydis = assay: The compound was evaluated for zone inhibition against Ustilago zeae (MF1996) using disk diffusion assay; 14 slightly hazy; method in brief: as §1
Penicillium [15] = assay: The compound was evaluated for zone inhibition against Penicillium sp (MF5020) using disk diffusion assay; 15 Fuzzy edges; method in brief: as §1
Cephalosporium = assay: The compound was evaluated for zone inhibition against Cephalosporium sp (MF4641) using disk diffusion assay; 12 slightly hazy; method in brief: as §5
Penicillium italicum = assay: The compound was tested for antifungal activity against Penicillium italicum MF2819 using agar dilution assay; method in brief: as §3
Phoma = assay: The compound was evaluated for zone inhibition against Phoma sp (MF4332) using disk diffusion assay; 13 slightly hazy; method in brief: as §1
Cryptococcus neoformans [16] = assay: The compound was tested for antifungal activity against Cryptococcus neoformans MY1051 using agar dilution assay; method in brief: as §3
Diutina rugosa = assay: The compound was tested for antifungal activity against Candida rugosa MY1022 using agar dilution assay; method in brief: as §2
Penicillium [17] = assay: The compound was evaluated for zone inhibition against Penicillium sp (MF5016) using disk diffusion assay; 18 Fuzzy edges; method in brief: as §1
Saccharomyces cerevisiae [18] = assay: The compound was evaluated for mean zone diameter (inhibition) against yeast at the concentration of 500 ug/mL
Method in brief: (§6)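 Disk diffusion: drug in methanol spotted on 6.2 mm paper disks (25 μL/disk), dried at room temperature, laid on seeded agar, rewet with 25 μL 10% aqueous Me₂SO; zones read after overnight incubation. Unbuffered acidic media (pH ca. 4.5–5.6). Panel of 21 yeasts and 21 filamentous fungi; zones of 0 mm excluded from means.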

Saccharomyces cerevisiae [19] = assay: The compound was evaluated for mean zone diameter (inhibition) against yeast at the concentration of 125 ug/mL; method in brief: as §4
Pichia kudriavzevii = assay: The compound was tested for antifungal activity against Candida krusei MY1020 using agar dilution assay; method in brief: as §2
Ophiostoma ulmi = assay: The compound was evaluated for zone inhibition against Ceratocystis ulmi (MF4042) using disk diffusion assay; 12 slightly hazy; method in brief: as §5
Candida albicans [20] = assay: The compound was tested for antifungal activity against Candida albicans MY0992 using agar dilution assay; method in brief: as §2
Candida albicans [21] = assay: The compound was tested for antifungal activity against Candida albicans MY1055 using agar dilution assay; method in brief: as §2
Nakaseomyces glabratus [22] = assay: The compound was evaluated for zone inhibition against Torulopsis glabrata MY1062 using disk diffusion assay; 7 very hazy; method in brief: as §1
Saccharomyces cerevisiae [23] = assay: The compound was evaluated for zone inhibition against Saccharomyces cerevisiae MY410 using disk diffusion assay; method in brief: as §1
Papiliotrema laurentii [24] = assay: The compound was evaluated for zone inhibition against Cryptococcus laurentii MY1073 using disk diffusion assay; method in brief: as §5
Candida parapsilosis [25] = assay: The compound was tested for antifungal activity against Candida parapsilosis MY1009 using agar dilution assay; details: Lodderomyces parapsilosis; method in brief: as §2
Cercospora beticola = assay: The compound was evaluated for zone inhibition against Cercospora beticola (MF4608) using disk diffusion assay; 8 hazy; method in brief: as §5
Saccharomyces cerevisiae [26] = assay: The compound was evaluated for mean zone diameter (inhibition) against yeast at the concentration of 250 ug/mL; method in brief: as §4
Candida albicans [27] = assay: The compound was tested for antifungal activity against Candida albicans MY1013 using agar dilution assay; method in brief: as §2
Kluyveromyces marxianus [28] = assay: The compound was evaluated for zone inhibition against Kluyveromyces fragilis MY1113 using disk diffusion assay; 15 slightly hazy; method in brief: as §1
Candida albicans [29] = assay: The compound was tested for antifungal activity against Candida albicans My1029 using agar dilution assay; method in brief: as §2
Candida parapsilosis [30] = assay: The compound was tested for antifungal activity against Candida parapsilosis MY1010 using agar dilution assay; details: Lodderomyces parapsilosis; method in brief: as §2
Saccharomyces cerevisiae [31] = assay: The compound was evaluated for mean zone diameter (inhibition) against yeast at the concentration of 1000 ug/mL; method in brief: as §6
Cryptococcus neoformans [32] = assay: The compound was tested for antifungal activity against Cryptococcus neoformans MY1146 using agar dilution assay; method in brief: as §3
Trichoderma = assay: The compound was evaluated for zone inhibition against Trichoderma sp (MF4064) using disk diffusion assay; 16 Fuzzy edges; method in brief: as §1

CCCCCCCCCCCCN1CCOCC1
Inhibition zone (Penicillium [1]): 17 mm | Inhibition zone (Papiliotrema laurentii [2]): 9 mm | MIC (Aspergillus fumigatus): 64 µg/mL (≈ 251 µM) | Inhibition zone (Saccharomyces cerevisiae [3]): 8 mm | MIC (Saccharomyces cerevisiae [4]): 32 µg/mL (≈ 125 µM) | Inhibition zone (Fusarium oxysporum): 15 mm | Inhibition zone (Papiliotrema laurentii [5]): 7 mm | Inhibition zone (Saccharomyces cerevisiae [6]): 8.6 mm | MIC (Kluyveromyces marxianus [7]): 32 µg/mL (≈ 125 µM) | MIC (Candida tropicalis [8]): 16 µg/mL (≈ 62.6 µM) | MIC (Nakaseomyces glabratus [9]): 64 µg/mL (≈ 251 µM) | MIC (Candida albicans [10]): 32 µg/mL (≈ 125 µM) | Inhibition zone (Trichoderma viride): 13 mm | Inhibition zone (Rhizomucor miehei): 9 mm | MIC (Aspergillus flavus): 64 µg/mL (≈ 251 µM) | Inhibition zone (Kluyveromyces marxianus [11]): 19 mm | MIC (Candida tropicalis [12]): 32 µg/mL (≈ 125 µM) | Inhibition zone (Naganishia albida): 9 mm | MIC (Candida albicans [13]): 32 µg/mL (≈ 125 µM) | MIC [14]: 32 µg/mL (≈ 125 µM) | Inhibition zone (Ustilago maydis): 14 mm | Inhibition zone (Penicillium [15]): 15 mm | Inhibition zone (Cephalosporium): 12 mm | MIC (Penicillium italicum): 32 µg/mL (≈ 125 µM) | Inhibition zone (Phoma): 13 mm | MIC (Cryptococcus neoformans [16]): 16 µg/mL (≈ 62.6 µM) | MIC (Diutina rugosa): 32 µg/mL (≈ 125 µM) | Inhibition zone (Penicillium [17]): 18 mm | Inhibition zone (Saccharomyces cerevisiae [18]): 12.8 mm | Inhibition zone (Saccharomyces cerevisiae [19]): 10.2 mm | MIC (Pichia kudriavzevii): 32 µg/mL (≈ 125 µM) | Inhibition zone (Ophiostoma ulmi): 17 mm | MIC (Candida albicans [20]): 64 µg/mL (≈ 251 µM) | MIC (Candida albicans [21]): 32 µg/mL (≈ 125 µM) | Inhibition zone (Nakaseomyces glabratus [22]): 7 mm | Inhibition zone (Saccharomyces cerevisiae [23]): 0 mm | Inhibition zone (Papiliotrema laurentii [24]): 0 mm | MIC (Candida parapsilosis [25]): 64 µg/mL (≈ 251 µM) | Inhibition zone (Cercospora beticola): 8 mm | Inhibition zone (Saccharomyces cerevisiae [26]): 11.4 mm | MIC (Candida albicans [27]): 32 µg/mL (≈ 125 µM) | Inhibition zone (Kluyveromyces marxianus [28]): 15 mm | MIC (Candida albicans [29]): 32 µg/mL (≈ 125 µM) | MIC (Candida parapsilosis [30]): 16 µg/mL (≈ 62.6 µM) | Inhibition zone (Saccharomyces cerevisiae [31]): 19 mm | MIC (Cryptococcus neoformans [32]): 32 µg/mL (≈ 125 µM) | Inhibition zone (Trichoderma): 16 mm

— ChEMBL document CHEMBL1123822, “Lysosomotropic agents. 7. Broad-spectrum antifungal activity of lysosomotropic detergents” (1987)
